NTR1 agonist: agonists of human NTR1, primary screen, imaging, U2OS cells, beta-arrestin-GFP, high content; activation, % at 20 µM; 330,000 compounds, 0.17% hits; AID 493036, 2011; Neurotensin receptor type 1 (Homo sapiens), P30989; NTR1-U2OS beta-arrestin-GFP spot imaging, agonist mode;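 active = activation at or above 40% of the spot to cytoplasm intensity ratio, with at least 20 cells analyzed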
Target sequence (P30989 whole entry, looked up): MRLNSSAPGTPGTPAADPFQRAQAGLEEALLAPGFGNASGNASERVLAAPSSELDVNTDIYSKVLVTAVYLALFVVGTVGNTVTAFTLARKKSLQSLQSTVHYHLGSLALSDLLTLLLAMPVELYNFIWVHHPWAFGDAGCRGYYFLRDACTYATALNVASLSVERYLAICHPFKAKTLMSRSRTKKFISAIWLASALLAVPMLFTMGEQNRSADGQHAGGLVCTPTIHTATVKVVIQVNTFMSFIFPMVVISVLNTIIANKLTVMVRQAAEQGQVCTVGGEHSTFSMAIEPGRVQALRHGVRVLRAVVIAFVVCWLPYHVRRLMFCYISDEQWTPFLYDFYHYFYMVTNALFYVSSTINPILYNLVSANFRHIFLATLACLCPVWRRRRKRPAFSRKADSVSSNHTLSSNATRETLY
MC4R antagonist: MC4R antagonists of cAMP signaling, primary screen, cell-based, TR-FRET, antagonist arm of biased-ligand search; AID 540295, 2011; MC4R-expressing cells, MTII-stimulated cAMP, LANCE TR-FRET; inhibition, % at 6.5 µM; Melanocortin receptor 4 (Homo sapiens), P32245; 360,000 compounds, 0.48% hits;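 active = inhibition above its plate's cutoff, the mean of tested wells on that plate plus 3 SD, cut at about 29% in these data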
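Assay system: human MC4R-expressing U2OS cells; reagent: Melanotan II stimulation of cells; dosing: 6.5 µM single dose; timing: compound 30 min, challenge 1 h, detection 1 h; signal: TR-FRET cAMP assay; replicates: one well per compound, no replicates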
aDG glyco act: activators of alpha-DG glycosylation, primary screen, uHTS, Pro5-aDG cells, AlphaScreen; alpha-DG glycosylation AlphaScreen (IIH6); 0% Pro5, 100% B10-LARGE cell signal; activation, % at 10 µM; 360,000 compounds, 0.22% hits; AID 624168, 2012;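 active = activation of at least 8% versus controls, or a plate z-score of at least 8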;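 note: Pro5 are CHO cells carrying HIG-tagged alpha-DG that lacks glycosylation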
Tb MetRS inh: T. brucei MetRS inhibitors, primary screen, biochemical, luminescence; purified T. brucei MetRS, ATP depletion, Kinase-Glo luminescence; AID 624268, 2012; inhibition, % at 11.9 µM; 360,000 compounds, 0.4% hits;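 active = inhibition above a per-plate cutoff of the control wells' mean inhibition plus 3 SD, cut at about 5.5% in these data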
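Test system – parasite MetRS enzyme · Reagent – substrates ATP, L-methionine and bulk Escherichia coli tRNA · Doses – 11.9 µM compound single dose, 0.9% DMSO · Times – 15 min enzyme-compound preincubation, 2 h reaction, 10 min detection, 25 °C · Signal – Kinase-Glo luminescence, ATP depletion format · Controls – DMSO-only wells as low control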
MC4R barr agon: MC4R agonists recruiting beta-arrestin, primary screen, cell-based, luminescence, agonist arm of biased-ligand search | U2OS MC4R beta-arrestin complementation; percent of melanotan II response, DMSO zero | activation, % at 8.9 µM | 360,000 compounds, 0.98% hits | AID 540308, 2011;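 active = activation above a per-plate cutoff, the mean activation of sample wells on that plate plus 3 SD, cut at about 8% in these data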
TAG inh: inhibitors of triacylglycerol accumulation, primary screen, cell-based, uHTS, fluorescence, H9c2; H9c2 cells, Nile Red lipid (TAG) fluorescence; cells loaded with 200 µM oleic acid; inhibition, % at 12.5 µM; 230,000 compounds, 0.66% hits;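 active = pattern-corrected inhibition of lipid staining of at least 50% with the nuclear-stain viability signal not falling by more than 50%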
aDG glyco conf: alpha-DG glycosylation enhancers, retest, confirmation, single concentration, Pro5-aDG cells. IIH6 AlphaLISA; scaled to LARGE-overexpressing B10 cells as 100%. activation, % at 10 µM (by protocol). AID 651671, 2012. shares compounds with aDG glyco act. 600 compounds, 17% hits;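 active = activation of at least 7% in one or more replicates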;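 note: cells exposed to compound for two days before detection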
A number is an active result; n = inactive; x = not tested or not shown. Compounds with a hit are over-represented: about 2.4% of the library has one in this group of screens.

SMILES	NTR1 agonist	MC4R antagonist	aDG glyco act	Tb MetRS inh	MC4R barr agon	TAG inh	aDG glyco conf
CC1=C(C(=O)N(C(C)C)C(C)C)CC(CC(=O)NCC2CCCCC2)C(=O)N1Cc1ccc(C(C)(C)C)cc1 (configuration not stated)	x	x	n	n	x	x	x
CC(C)NC(=S)N/N=C1\CCCCC1C1CCCCC1 (configuration not stated)	n	n	7.2	n	n	x	n
CCCNC(=O)CCc1c(C)nc2nc(-c3cc(OC)cc(OC)c3)nn2c1C	n	n	n	n	n	n	x
FC(F)(F)Oc1ccccc1C(c1nnnn1C1CCCC1)N1CCN(C/C=C/c2ccccc2)CC1 (configuration not stated)	x	x	n	n	x	x	x
CC(C)Nc1nc(-c2ccccn2)nc(-c2ccccc2)c1C#N	n	n	8.8	n	n	n	n
Cc1ccc(S(=O)(=O)N2[C@H](CC(=O)c3ccc(Cl)c(Cl)c3)OC[C@@H]2C)cc1	x	x	n	n	x	x	x
Cc1ccc2ccc3cccnc3c2n1	x	n	3.6	n	n	x	4.7
Nc1c(C(=O)c2ccc(Cl)cc2)sc2c1c(=O)[nH]c(=O)n2-c1ccccc1	n	n	n	n	n	x	x
CC1(C)OC(=O)C2=C(C[C@@H](C3CCCC3)O[C@H]2c2ccc(Cl)cc2)O1	x	x	n	n	x	x	x
c1coc(CNc2ncnc3nc[nH]c23)c1	n	n	n	n	n	n	x
CCCNS(=O)(=O)c1ccc(OCC(=O)NCCC2=CCCCC2)cc1	n	n	9.1	n	n	x	n
CC(=O)Nc1ccc(-c2ccnc3c2CC(C(=O)Nc2cccc(N(C)C)c2)O3)cc1 (configuration not stated)	x	n	n	n	n	n	x
Cc1nc(SCC(=O)Nc2cc(C(N)=O)cc(C(N)=O)c2)c2c(C)c(C)sc2n1	n	n	9.0	n	n	n	13.2
CN(C(=O)CSc1ncnc2ccccc12)C1CCS(=O)(=O)C1 (configuration not stated)	n	n	4.5	n	n	n	n
CCn1c(Cc2ccccc2)nnc1SCC(=O)Nc1cc(C)on1	n	n	44	n	n	x	n
CCCCCOc1ccc(NC(=O)C(=O)NCC2CCCN2CC)cc1 (configuration not stated)	n	n	10.6	n	n	n	15.1
Fc1cccc(Cc2c(-c3ccc(Cl)cc3)nc3c(Cl)cc(C(F)(F)F)cn23)c1	x	x	n	n	x	x	x
O=C(Nc1ccc(F)c(F)c1)c1ccc(F)c(S(=O)(=O)N2CCC3(CC2)OCCO3)c1	n	n	10	n	n	n	n
Cc1c(C(=O)N2CCCCCC2)c(S(=O)(=O)NCc2ccccc2Cl)c(C)n1C	n	n	n	n	n	x	x
COc1ccc(NC(=O)c2cc3sccc3n2Cc2ccc(F)cc2)cc1OC	n	n	n	n	n	n	x
Cc1cccc(NC(=O)CSc2nnc(CSc3nc(C)cc(C)n3)o2)c1	n	n	n	n	n	n	x
CC(=O)N(c1ccccc1Cl)S(=O)(=O)c1ccc(Cl)cc1	n	n	n	n	n	n	x
CCN(CC(=O)Nc1c(F)cccc1F)C(=O)c1ccc(-n2cncn2)c([N+](=O)[O-])c1	n	n	n	n	n	n	x
Cc1ccccc1CSc1nnc([C@@H]2CCCN2)o1	n	n	4.8	n	n	n	n
Cc1nc2cc(NC(=O)c3ccc([N+](=O)[O-])s3)ccc2s1	n	n	11	n	n	n	5.1
SMILES	NTR1 agonist	MC4R antagonist	aDG glyco act	Tb MetRS inh	MC4R barr agon	TAG inh	aDG glyco conf
O=C(NC(=Nc1nc2ccccc2o1)NC(=O)c1ccccc1)c1ccccc1	n	n	n	n	n	x	x
Cc1sc2ncnc(NCC(O)c3ccccc3)c2c1C (configuration not stated)	n	n	2.7	n	n	x	n
CCC1Nc2ncnc(N3CCc4ccccc4C3)c2N(Cc2ccc(Cl)cc2)C1=O (configuration not stated)	n	n	15.7	n	n	n	n
CCOc1ccc(CCNC(=O)COC(=O)c2cc(OC)cc(OC)c2)cc1OCC	n	n	24.1	n	n	n	n
Cc1cc(C(=O)N2CCc3c([nH]c4ccccc34)C2c2cccc(Cl)c2)nn1C (configuration not stated)	n	n	n	n	n	n	x
Cc1cc(C)n2c(NC3CCCCC3)c(-c3cccnc3)nc2n1	x	x	n	n	x	x	x
CCOC(=O)N/N=C\c1ccc([N+](=O)[O-])s1	n	n	6.5	n	n	n	4.7
COc1ccc(C2c3[nH]c4ccccc4c3C[C@H]3C(=O)N(C)CC(=O)N23)cc1OC (some centres not stated)	n	n	n	n	n	x	x
COc1ccc(-c2csc(NNC3=NCCCCC3)n2)cc1	n	x	x	x	x	x	x
CCO[C@@H]1OC(C(=O)NCc2nc3ccccc3[nH]2)=C[C@H](C2CC2)[C@H]1CCCO	n	n	n	n	n	n	x
N#C/C(=C\c1cccc(Cl)c1)c1n[nH]c(Cn2cncn2)n1	n	n	2.9	n	n	x	n
NC(=NC(=O)c1ccc(OC(F)(F)F)cc1)c1ccc(C(F)(F)F)cn1	n	n	3.8	n	n	n	n
CCc1cc(CNC(=O)c2ccc3nc(Cc4ccc(OC)c(OC)c4)oc3c2)on1	n	n	8.2	n	n	x	n
C/C(=N\Nc1ncc(Cl)cc1Cl)c1ccc2c(c1)OCO2	n	n	13	n	n	n	n
C/C=C/c1ccc(OCCCNC2CCCC2)c(OC)c1	n	n	9.6	n	n	n	11.6
CNC(=S)N/N=C/c1cc(Br)c(OCc2ccncc2)c(OC)c1	n	n	n	n	n	n	x
Cc1cc(C)cc(SCc2noc(C(=O)NCCN(C)C)c2C(=O)NCCN(C)C)c1	n	n	7.2	n	n	n	n
Cc1ccc(C(NC(=O)C2CCN(Cc3ccc(Oc4ccccc4)cc3)CC2)c2ccccn2)cc1 (configuration not stated)	x	n	n	n	n	n	x
CN1C(=O)[C@H]2[C@@H](c3ccc(C(F)(F)F)cc3)N[C@]3(CCCN(Cc4ccc(Br)cc4)C3=O)[C@H]2C1=O	x	n	n	n	n	n	x
